{"source": "paper PMC3769431", "about": "(Structure (London, England : 1993), 2013)", "molecules": {"B1": {"name": "STEP: STEP (residues 214–539) (protein, UniProt P54829 214-539, looked up, fragment)", "chain": "TPVFDCVMDIKPEADPTSLTVKSMGLQERRGSNVSLTLDMCTPGCNEEGFGYLMSPREESAREYLLSASRVLQAEELHEKALDPFLLQAEFFEIPMNFVDPKEYDIPGLVRKNRYKTILPNPHSRVCLTSPDPDDPLSSYINANYIRGYGGEEKVYIATQGPIVSTVADFWRMVWQEHTPIIVMITNIEEMNEKCTEYWPEEQVAYDGVEITVQKVIHTEDYRLRLISLKSGTEERGLKHYWFTSWPDQKTPDRAPPLLHLVREVEEAAQQEGPHCAPIIVHCSAGIGRTGCFIATSICCQQLRQEGVVDILKTTCQLRQDRGGMI"}, "B2": {"name": "STEPCAT: STEPCAT (residues 244–539), catalytic domain (protein, UniProt P54829 244-539, looked up, fragment)", "chain": "GSNVSLTLDMCTPGCNEEGFGYLMSPREESAREYLLSASRVLQAEELHEKALDPFLLQAEFFEIPMNFVDPKEYDIPGLVRKNRYKTILPNPHSRVCLTSPDPDDPLSSYINANYIRGYGGEEKVYIATQGPIVSTVADFWRMVWQEHTPIIVMITNIEEMNEKCTEYWPEEQVAYDGVEITVQKVIHTEDYRLRLISLKSGTEERGLKHYWFTSWPDQKTPDRAPPLLHLVREVEEAAQQEGPHCAPIIVHCSAGIGRTGCFIATSICCQQLRQEGVVDILKTTCQLRQDRGGMI", "modifications": "catalytic domain"}, "B3": {"name": "PTPSLCAT: PTPSLCAT (residues 361–655), catalytic domain (protein)", "chain": "TPREKVAMEYLQSASRILTRSQLRDVVASSHLLQSEFMEIPMNFVDPKEIDIPRHGTKNRYKTILPNPLSRVCLRPKNVTDSLSTYINANYIRGYSGKEKAFIATQGPMINTVDDFWQMVWQEDSPVIVMITKLKEKNEKCVLYWPEKRGIYGKVEVLVISVNECDNYTIRNLVLKQGSHTQHVKHYWYTSWPDHKTPDSAQPLLQLMLDVEEDRLASQGRGPVVVHCSAGIGRTGCFIATSIGCQQLKEEGVVDALSIVCQLRMDRGGMVQTSEQYEFVHHALCLYESRLSAET"}, "B4": {"name": "PTPSL (residues 332–655) (domain or fragment, UniProt Q15256 332-655, looked up)", "chain": "GLQERRGSNVSLTLDMSSLGNIEPFVSIPTPREKVAMEYLQSASRILTRSQLRDVVASSHLLQSEFMEIPMNFVDPKEIDIPRHGTKNRYKTILPNPLSRVCLRPKNVTDSLSTYINANYIRGYSGKEKAFIATQGPMINTVDDFWQMVWQEDSPVIVMITKLKEKNEKCVLYWPEKRGIYGKVEVLVISVNECDNYTIRNLVLKQGSHTQHVKHYWYTSWPDHKTPDSAQPLLQLMLDVEEDRLASQGRGPVVVHCSAGIGRTGCFIATSIGCQQLKEEGVVDALSIVCQLRMDRGGMVQTSEQYEFVHHALCLYESRLSAET"}, "B5": {"name": "HePTP: KIM-PTP HePTP (PTPN7, LC-PTP) (protein, UniProt P35236 1-360, looked up)", "Tyrosine-protein phosphatase …": "MVQAHGGRSRAQPLTLSLGAAMTQPPPEKTPAKKHVRLQERRGSNVALMLDVRSLGAVEPICSVNTPREVTLHFLRTAGHPLTRWALQRQPPSPKQLEEEFLKIPSNFVSPEDLDIPGHASKDRYKTILPNPQSRVCLGRAQSQEDGDYINANYIRGYDGKEKVYIATQGPMPNTVSDFWEMVWQEEVSLIVMLTQLREGKEKCVHYWPTEEETYGPFQIRIQDMKECPEYTVRQLTIQYQEERRSVKHILFSAWPDHQTPESAGPLLRLVAEVEESPETAAHPGPIVVHCSAGIGRTGCFIATRIGCQQLKARGEVDILGIVCQLRLDRGGMIQTAEQYQFLHHTLALYAGQLPEEPSP"}, "B6": {"name": "STEP_(F281A/I307A) (domain or fragment)", "chain": "GLQERRGSNVSLTLDMCTPGCNEEGFGYLMSPREESAREYLLSASRVLQAEELHEKALDPFLLQAEFAEIPMNFVDPKEYDIPGLVRKNRYKTALPNPHSRVCLTSPDPDDPLSSYINANYIRGYGGEEKVYIATQGPIVSTVADFWRMVWQEHTPIIVMITNIEEMNEKCTEYWPEEQVAYDGVEITVQKVIHTEDYRLRLISLKSGTEERGLKHYWFTSWPDQKTPDRAPPLLHLVREVEEAAQQEGPHCAPIIVHCSAGIGRTGCFIATSICCQQLRQEGVVDILKTTCQLRQDRGGMIQTCEQYQFVHHVMSLYEKQLSHQS"}}, "key": {"p38α (unphosphorylated) [1]": {"target": "p38α (unphosphorylated) (UniProt Q16539)", "sequence (Q16539 whole entry)": "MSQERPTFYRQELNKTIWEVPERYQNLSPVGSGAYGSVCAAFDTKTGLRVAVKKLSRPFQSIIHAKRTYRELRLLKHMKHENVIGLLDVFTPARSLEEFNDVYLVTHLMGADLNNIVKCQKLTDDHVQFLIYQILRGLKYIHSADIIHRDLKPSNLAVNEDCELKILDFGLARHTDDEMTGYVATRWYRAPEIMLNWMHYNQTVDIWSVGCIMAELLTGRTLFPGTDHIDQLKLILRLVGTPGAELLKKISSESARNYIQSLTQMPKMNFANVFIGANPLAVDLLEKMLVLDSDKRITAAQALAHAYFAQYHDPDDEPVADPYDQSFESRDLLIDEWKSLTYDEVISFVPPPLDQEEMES", "assay": "ITC"}, "p38α [2]": {"target": "T1, p38α (Homo sapiens, UniProt Q16539)", "T1 sequence (Q16539 whole entry)": "as above", "assay": "Small angle X-ray scattering, resting-state complex with unphosphorylated p38α", "details": "SAXS, GNOM", "procedure,_shortened": "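Unphosphorylated p38α was mixed 1:1 with PTPSL 331–655 or STEP 214–539 for 30 min on ice, then SEC-purified in 50 mM HEPES pH 6.8, 150 mM NaCl, 5 mM DTT. Samples were 0.4–4.0 mg/ml (PTPSL) or 1.0–4.0 mg/ml (STEP), filtered, flowed through a 1 mm capillary and exposed 30 s or 180 s at a synchrotron beamline. Dmax came from the P(r) function.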"}, "p38α (unphosphorylated) [3]": {"target": "p38α (unphosphorylated) (UniProt Q16539 1-360)", "sequence (Q16539 whole entry)": "as above", "assay": "ITC"}, "p38α [4]": {"target": "T1, p38α", "assay": "Isothermal titration calorimetry", "type": "binding"}, "p38α [5]": {"target": "T1, p38α", "assay": "NMR chemical shift perturbation, 2D [1H,15N] TROSY of [2H,15N]-p38α", "type": "binding", "details": "for number of p38α peaks with CSPs on complex formation / number of p38α peaks with line-widths broadened beyond detection / number of perturbed p38α peaks in fast exchange: free vs bound p38α, SEC-purified 1:1 complex, NMR buffer pH 6.8; for number of p38α peaks with CSPs on complex formation / number of p38α peaks with line-widths broadened beyond detection / number of perturbed p38α peaks in fast exchange / interaction with p38α by NMR (in words): 298 K; for interaction with p38α by NMR (in words): 2D [1H,15N] TROSY, 800 MHz, 50 mM HEPES pH 6.8, 150 mM NaCl, 5 mM dithiothreitol"}, "p38α [6]": {"target": "T1, p38α", "details": "2011, cited from earlier work; for dephosphorylation of p38α (in words): in vitro phosphatase assays, ref Zhang et al."}, "[7]": {"details": "ITC, 25 °C, 10 mM Tris pH 7.5, 150 mM NaCl, 0.1 mM EDTA, 0.5 mM TCEP"}}}
{"molecule": "STEP (residues 214–539) (domain or fragment)", "values": [{"measurement": "Kd", "setting": "p38α (unphosphorylated) [1]", "result": 577, "unit": "nM"}, {"measurement": "dH", "setting": "p38α (unphosphorylated) [1]", "result": -28.8, "unit": "kcal/mol"}]}
{"molecule": "STEP_(M285A/I307A) (domain or fragment)", "values": [{"measurement": "Kd", "setting": "p38α (unphosphorylated) [1]", "result": 592, "unit": "nM"}, {"measurement": "dH", "setting": "p38α (unphosphorylated) [1]", "result": -27.6, "unit": "kcal/mol"}]}
{"molecule": "PSChimera (from UniProt Q15256 332-373)", "values": [{"measurement": "Kd", "setting": "p38α (unphosphorylated) [1]", "result": 309, "unit": "nM"}, {"measurement": "dH", "setting": "p38α (unphosphorylated) [1]", "result": -27.2, "unit": "kcal/mol"}]}
{"molecule": "STEP_(F274A/F281A) (domain or fragment)", "values": [{"measurement": "Kd", "setting": "p38α (unphosphorylated) [1]", "result": 1070, "unit": "nM"}, {"measurement": "dH", "setting": "p38α (unphosphorylated) [1]", "result": -24.2, "unit": "kcal/mol"}]}
{"molecule": "p38:PTPRR: 1:1 complex of unphosphorylated p38α with PTPSL 331–655", "values": [{"measurement": "Dmax (P(r) function calculation)", "setting": "p38α [2]", "result": 105, "unit": "Å"}, {"measurement": "Rg (P(r) function calculation)", "setting": "p38α [2]", "result": 34.1, "unit": "Å"}]}
{"molecule": "GLQERRGSNVSLTLDMSSLGNIEPFVSIPTPREKVAMEYLQS (peptide, UniProt Q15256 332-373, looked up)", "note": "[PTPSL_(KIMKIS) (residues 332–373)]", "values": [{"measurement": "Kd", "setting": "p38α (unphosphorylated) [3]", "result": "1530 ± 23", "unit": "nM"}, {"measurement": "dH", "setting": "p38α (unphosphorylated) [3]", "result": "-38.8 ± 6.1", "unit": "kcal/mol"}]}
{"molecule": "B1", "values": [{"measurement": "Kd", "setting": "p38α [4]; [7]", "result": "577 ± 71", "unit": "nM"}, {"measurement": "TΔS", "setting": "p38α [4]; [7]", "result": "-20.3 ± 2.0", "unit": "kcal/mol"}, {"measurement": "ΔG", "setting": "p38α [4]; [7]", "result": "-8.5 ± 0.1", "unit": "kcal/mol"}, {"measurement": "ΔH", "setting": "p38α [4]; [7]", "result": "-28.8 ± 2.0", "unit": "kcal/mol"}, {"measurement": "times tighter binding to p38α than STEPKIM", "setting": "p38α [4]; ITC, relative to STEPKIM", "result": "~ 6 times"}, {"measurement": "additional or larger CSPs (residues) than with the corresponding KIM peptide", "setting": "p38α [5]; comparison with p38α:STEPKIM or p38α:PTPSLKIM spectra", "result": "three"}, {"measurement": "number of p38α peaks with CSPs on complex formation", "setting": "p38α [5]", "result": 58, "unit": "peaks"}, {"measurement": "number of p38α peaks with line-widths broadened beyond detection", "setting": "p38α [5]", "result": 18, "unit": "peaks"}, {"measurement": "number of perturbed p38α peaks in fast exchange", "setting": "p38α [5]", "result": 40, "unit": "peaks"}, {"measurement": "kcat for dephosphorylation of p38α, fold lower than for PTPSL or HePTP", "setting": "p38α [6]; compared with PTPSL or HePTP, ref Balasu et al., 2009, Zhang et al.", "result": "~ 20 fold"}, {"measurement": "dephosphorylation of p38α (in words)", "setting": "p38α [6]", "result": "significantly less efficient than PTPSL and HePTP at dephosphorylating p38α"}]}
{"molecule": "B2", "values": [{"measurement": "interaction with p38α by NMR (in words)", "setting": "p38α [5]", "result": "non-specific interactions throughout the p38α surface"}]}
{"molecule": "B3", "values": [{"measurement": "interaction with p38α by NMR (in words)", "setting": "p38α [5]", "result": "no interactions between p38α and isolated PTPSLCAT were detected"}]}
{"molecule": "B4", "values": [{"measurement": "relative binding affinity for p38α (in words)", "setting": "p38α [4]; ITC", "result": "the highest affinity interaction with p38α among the KIM-PTPs"}, {"measurement": "TΔS", "setting": "p38α [4]; [7]", "result": "-21.4 ± 1.4", "unit": "kcal/mol"}, {"measurement": "ΔG", "setting": "p38α [4]; [7]", "result": "-8.8 ± 0.1", "unit": "kcal/mol"}, {"measurement": "times tighter binding to p38α than PTPSLKIM", "setting": "p38α [4]; ITC, relative to PTPSLKIM", "result": "~ 7 times"}, {"measurement": "times tighter binding to p38α than HePTP", "setting": "p38α [4]; relative to HePTP", "result": "~6", "unit": "times"}, {"measurement": "number of p38α peaks with CSPs on complex formation", "setting": "p38α [5]", "result": 41, "unit": "peaks"}, {"measurement": "number of p38α peaks with line-widths broadened beyond detection", "setting": "p38α [5]", "result": 5, "unit": "peaks"}, {"measurement": "number of perturbed p38α peaks in fast exchange", "setting": "p38α [5]", "result": 36, "unit": "peaks"}, {"measurement": "dephosphorylation of p38α (in words)", "setting": "p38α [6]", "result": "the most efficient p38α phosphatase of all tested"}, {"measurement": "Kd", "setting": "p38α (unphosphorylated) [3]", "result": "382 ± 65", "unit": "nM"}, {"measurement": "dH", "setting": "p38α (unphosphorylated) [3]", "result": "-30.2 ± 1.5", "unit": "kcal/mol"}]}
{"molecule": "B5", "values": [{"measurement": "dephosphorylation of p38α (in words)", "setting": "p38α [6]", "result": "can both readily dephosphorylate p38α"}]}
{"molecule": "B6", "values": [{"measurement": "Kd", "setting": "p38α (unphosphorylated) [3]", "result": "1060 ± 36", "unit": "nM"}, {"measurement": "dH", "setting": "p38α (unphosphorylated) [3]", "result": "-34.3 ± 1.1", "unit": "kcal/mol"}]}
